In ChEMBL document CHEMBL3797098, “An in Vitro and in Vivo Investigation of Bivalent Ligands That Display Preferential Binding and Functional Activity for Different Melanocortin Receptor Homodimers” (J Med Chem, 2016):
Blank lines part the entries; values can stand above or below the molecule they belong to. Calls of active or inactive are those of the source. The rule behind the calls is not given here. Square brackets hold non-standard residues; d marks the D form. Peptide text beside a SMILES is read from it.

Key:
[1] = molecular target: Melanocortin receptor 3 (Mus musculus) (UniProt P33033); test: Agonist activity at mouse MC3R expressed in HEK293 cells assessed as cAMP accumulation at 100 uM incubated for 2 hrs by alphascreen assay; assay type: functional, cell-based
Procedure, shortened: (§1)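 cAMP response at 100 μM in stably transfected HEK293 cells (mouse MC3R-Flag, MC4R or MC5R), expressed as % of maximal NDP-MSH signal. AlphaScreen readout after 2 h room-temperature stimulation in IBMX-containing HBSS buffer, pH 7.4. Duplicate points, at least three independent experiments.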

[2] = molecular target: Melanocortin receptor 5 (Mus musculus) (UniProt P41149); test: Agonist activity at mouse MC5R expressed in HEK293 cells assessed as cAMP accumulation at 100 uM incubated for 2 hrs by alphascreen assay; assay type: functional, cell-based; procedure, shortened: as §1
[3] = molecular target: Melanocyte-stimulating hormone receptor (Mus musculus) (UniProt Q01727); test: Displacement of 125I-NDP-MSH from mouse MC1R expressed in HEK293 cells incubated for 1 hr by gamma counting analysis relative to Ac-His-DPhe-Arg-Trp-NH2; assay type: cell-based
Procedure, shortened: (§2)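 Whole HEK293 cells stably expressing mouse MC1R or MC4R, grown to 90-100% confluency, incubated 1 h at 37°C in DMEM/0.1% BSA with 125I-NDP-MSH (100,000 cpm/well) and unlabeled ligand at 10^-12 to 10^-4 M. After one wash, cells lysed with NaOH/Triton X-100 and gamma counted. Nonspecific binding defined with 10^-6 M NDP-MSH.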

[4] = molecular target: Melanocortin receptor 3 (Mus musculus) (UniProt P33033); test: Displacement of 125I-NDP-MSH from mouse MC3R expressed in HEK293 cells incubated for 1 hr by gamma counting analysis relative to Ac-His-DPhe-Arg-Trp-NH2; assay type: cell-based
Procedure, shortened: (§3)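 Mouse MC3R-Flag transiently transfected into HEK293 cells using FuGene6 two days before assay. Cells exposed 1 h at 37°C to 125I-NDP-MSH (100,000 cpm/well) plus competitor at 10^-12 to 10^-4 M in DMEM/0.1% BSA, then washed, lysed and gamma counted. Nonspecific binding defined with 10^-6 M NDP-MSH. Duplicates, ≥2 independent experiments.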

[5] = molecular target: Melanocyte-stimulating hormone receptor (Mus musculus) (UniProt Q01727); test: Agonist activity at mouse MC1R expressed in HEK293 cells assessed as cAMP accumulation incubated for 2 hrs by alphascreen assay relative to Ac-His-DPhe-Arg-Trp-NH2; assay type: functional, cell-based
Procedure, shortened: (§4)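 HEK293 cells stably expressing mouse MC1R, MC3R (Flag-tagged), MC4R or MC5R, 10,000 cells/well, stimulated with ligand at 10^-13 to 10^-4 M for 2 h at room temperature in HBSS stimulation buffer with 0.5 mM IBMX, 0.1% BSA, pH 7.4. cAMP read by AlphaScreen competition after a further 2 h with donor beads.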

[6] = molecular target: Melanocortin receptor 4 (Mus musculus) (UniProt P56450); test: Agonist activity at mouse MC4R expressed in HEK293 cells assessed as cAMP accumulation at 100 uM incubated for 2 hrs by alphascreen assay; assay type: functional, cell-based; procedure, shortened: as §1
[7] = molecular target: Melanocortin receptor 3 (Mus musculus) (UniProt P33033); test: Displacement of 125I-NDP-MSH from mouse MC3R expressed in HEK293 cells at 100 uM incubated for 1 hr by gamma counting analysis; assay type: cell-based; procedure, shortened: as §3
[8] = molecular target: Melanocortin receptor 4 (Mus musculus) (UniProt P56450); test: Agonist activity at mouse MC4R expressed in HEK293 cells assessed as cAMP accumulation incubated for 2 hrs by alphascreen assay relative to Ac-His-DPhe-Arg-Trp-NH2; assay type: functional, cell-based; procedure, shortened: as §4
[9] = molecular target: Melanocortin receptor 5 (Mus musculus) (UniProt P41149); test: Agonist activity at mouse MC5R expressed in HEK293 cells assessed as cAMP accumulation incubated for 2 hrs by alphascreen assay relative to Ac-His-DPhe-Arg-Trp-NH2; assay type: functional, cell-based; procedure, shortened: as §4
Mus musculus [10] = test: Reduction in food intake in male 129/Sv x C57BL/6J mouse at 2.5 to 5 nmol, icv measured at 24 to 72 hrs post dose; assay type: functional, organism-based
Procedure, shortened: (§5)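 Crossover design in mice aged 8 weeks with lateral-ventricle cannulas (placement validated by PYY3-36), chow ad libitum, 12-h light/dark. Single ICV injection of 1.0, 2.5 or 5.0 nmol in 3 µL saline, or saline alone, 2 h before lights out. Food intake and body weight weighed at 0, 2, 4, 6, 8, 24, 48, 72 h. One-way ANOVA with Bonferroni test versus saline.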

Mus musculus [11] = test: Toxicity in male 129/Sv x C57BL/6J mouse assessed as drug tolerability at 2.5 and 5 nmol, icv measured at 2 to 72 hrs post dose; assay type: organism-based; conditions: in vivo
Mus musculus [12] = test: Reduction in food intake in female 129/Sv x C57BL/6J mouse at 2.5 to 5 nmol, icv measured at 48 to 72 hrs post dose; assay type: functional, organism-based; procedure, shortened: as §5
Mus musculus [13] = test: Effect on body weight in female 129/Sv x C57BL/6J mouse at 2.5 to 5 nmol, icv measured at 2 to 72 hrs post dose; assay type: ADME, organism-based; conditions: in vivo, icv_or_intrathecal; procedure, shortened: as §5
Mus musculus [14] = test: Reduction in food intake in icv dosed male 129/Sv x C57BL/6J mouse measured at 2 to 72 hrs post dose; assay type: functional, organism-based; procedure, shortened: as §5
Mus musculus [15] = test: Reduction in food intake in female 129/Sv x C57BL/6J mouse at 2.5 to 5 nmol, icv measured at 2 to 8 hrs post dose; assay type: functional, organism-based; procedure, shortened: as §5
Mus musculus [16] = test: Reduction in food intake in male 129/Sv x C57BL/6J mouse at 2.5 to 5 nmol, icv measured at 2 to 5 hrs post dose; assay type: functional, organism-based
Mus musculus [17] = test: Effect on body weight in male 129/Sv x C57BL/6J mouse at 2.5 to 5 nmol, icv measured at 2 to 72 hrs post dose; assay type: ADME, organism-based; conditions: in vivo, icv_or_intrathecal; procedure, shortened: as §5
Mus musculus [18] = test: Reduction in food intake in female 129/Sv x C57BL/6J mouse at 2.5 to 5 nmol, icv measured at 24 hrs post dose; assay type: functional, organism-based; procedure, shortened: as §5
[19] = molecular target: Melanocortin receptor 4 (Mus musculus) (UniProt P56450); test: Displacement of 125I-NDP-MSH from mouse MC4R expressed in HEK293 cells incubated for 1 hr by gamma counting analysis relative to Ac-His-DPhe-Arg-Trp-NH2; assay type: cell-based; procedure, shortened: as §2

Melanocortin receptor 5 (Mus musculus), sequence (P41149 whole entry): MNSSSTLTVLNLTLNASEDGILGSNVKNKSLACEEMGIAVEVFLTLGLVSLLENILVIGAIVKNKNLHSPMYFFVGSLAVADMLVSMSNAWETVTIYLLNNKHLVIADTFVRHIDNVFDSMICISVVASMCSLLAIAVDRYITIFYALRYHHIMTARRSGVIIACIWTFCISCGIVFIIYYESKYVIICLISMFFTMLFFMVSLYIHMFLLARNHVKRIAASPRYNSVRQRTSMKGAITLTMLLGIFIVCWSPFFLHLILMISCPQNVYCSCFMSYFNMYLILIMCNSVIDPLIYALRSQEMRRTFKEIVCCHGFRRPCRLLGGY
Melanocortin receptor 3 (Mus musculus), sequence (P33033 whole entry): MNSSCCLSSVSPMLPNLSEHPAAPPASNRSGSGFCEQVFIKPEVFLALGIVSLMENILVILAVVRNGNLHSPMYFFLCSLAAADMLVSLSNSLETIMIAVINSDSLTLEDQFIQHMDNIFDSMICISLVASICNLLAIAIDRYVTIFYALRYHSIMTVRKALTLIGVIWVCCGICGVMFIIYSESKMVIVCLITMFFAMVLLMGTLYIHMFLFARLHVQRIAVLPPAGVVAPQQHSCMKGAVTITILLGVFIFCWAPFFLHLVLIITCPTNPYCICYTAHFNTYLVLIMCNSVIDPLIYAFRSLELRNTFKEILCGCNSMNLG
Melanocyte-stimulating hormone receptor (Mus musculus), sequence (Q01727 whole entry, looked up): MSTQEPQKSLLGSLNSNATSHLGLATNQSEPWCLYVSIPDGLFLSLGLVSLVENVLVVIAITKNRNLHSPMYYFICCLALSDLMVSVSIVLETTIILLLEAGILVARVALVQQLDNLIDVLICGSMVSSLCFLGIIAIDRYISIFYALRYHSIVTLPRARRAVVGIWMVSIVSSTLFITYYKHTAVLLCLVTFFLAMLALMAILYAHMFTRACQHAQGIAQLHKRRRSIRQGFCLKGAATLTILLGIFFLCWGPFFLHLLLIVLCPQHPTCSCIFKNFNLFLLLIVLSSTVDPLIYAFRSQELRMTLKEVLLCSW
Melanocortin receptor 4 (Mus musculus), sequence (P56450 whole entry): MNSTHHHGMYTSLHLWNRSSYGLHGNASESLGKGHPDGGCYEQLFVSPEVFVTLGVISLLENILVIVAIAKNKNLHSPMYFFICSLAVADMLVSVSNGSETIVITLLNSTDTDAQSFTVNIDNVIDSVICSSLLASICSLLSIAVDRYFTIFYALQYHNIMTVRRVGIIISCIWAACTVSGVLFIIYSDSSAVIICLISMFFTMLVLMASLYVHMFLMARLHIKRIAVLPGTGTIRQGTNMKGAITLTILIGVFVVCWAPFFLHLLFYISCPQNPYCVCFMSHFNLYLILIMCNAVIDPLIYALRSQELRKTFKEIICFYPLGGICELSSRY

Ratio IC50 [3]: 2
Ratio IC50 [4]: 6
Compound: CC(=O)N[C@@H](Cc1cnc[nH]1)C(=O)N[C@H](Cc1ccccc1)C(=O)N[C@@H](CCCNC(=N)N)C(=O)N[C@@H](Cc1c[nH]c2ccccc12)C(=O)NCCCOCCOCCOCCCNC(=O)COCC(N)=O

Ratio EC50 [5]: 2
inhibition [7]: 85%
Ratio EC50 [8]: 0.2
Compound: CC(=O)N[C@H](Cc1cnc[nH]1)C(=O)N[C@H](Cc1ccccc1)C(=O)N[C@@H](CCCNC(=N)N)C(=O)N[C@H](Cc1c[nH]c2ccccc12)C(=O)N1CCC[C@@H]1C(=O)NCC(=O)N1CCC[C@@H]1C(=O)NCC(=O)N1CCC[C@@H]1C(=O)NCC(=O)N1CCC[C@@H]1C(=O)NCC(=O)N1CCC[C@@H]1C(=O)NCC(=O)N1CCC[C@H]1C(=O)NCC(N)=O

Ratio EC50 [5]: 0.6
Ratio EC50 [9]: 2
inhibition [7]: 78%
Ratio EC50 [8]: 0.7
Compound: N=C(N)NCCC[C@H](NC(=O)[C@@H](Cc1ccccc1)NC(=O)[C@H](Cc1cnc[nH]1)NC(=O)COCC(=O)NCCCOCCOCCOCCCN)C(=O)N[C@@H](Cc1c[nH]c2ccccc12)C(N)=O

Ratio EC50 [5]: 0.9
Ratio EC50 [9]: 2
Compound: N=C(N)NCCC[C@H](NC(=O)[C@@H](Cc1ccccc1)NC(=O)[C@H](Cc1cnc[nH]1)NC(=O)CNC(=O)[C@@H]1CCCN1C(=O)CNC(=O)[C@@H]1CCCN1C(=O)CNC(=O)[C@@H]1CCCN1C(=O)CNC(=O)[C@@H]1CCCN1C(=O)CNC(=O)[C@@H]1CCCN1C(=O)CNC(=O)[C@@H]1CCCN1)C(=O)N[C@@H](Cc1c[nH]c2ccccc12)C(N)=O (H-PGPGPGPGPGPGH[dF]RW-NH2)

The next lines start with the molecule.

Compound: CC(=O)N[C@@H](Cc1c[nH]cn1)C(=O)N[C@H](Cc1ccc2ccccc2c1)C(=O)N[C@@H](CCCN=C(N)N)C(=O)N[C@@H](Cc1c[nH]c2ccccc12)C(N)=O
Activity [1]: 45%
Activity [2]: 75%

Compound: CC(=O)N[C@H](Cc1cnc[nH]1)C(=O)N[C@H](Cc1ccccc1)C(=O)N[C@@H](CCCNC(=N)N)C(=O)N[C@H](Cc1c[nH]c2ccccc12)C(=O)N1CCC[C@@H]1C(=O)NCC(=O)N1CCC[C@@H]1C(=O)NCC(=O)N1CCC[C@@H]1C(=O)NCC(=O)N1CCC[C@@H]1C(=O)NCC(=O)N1CCC[C@@H]1C(=O)NCC(=O)N1CCC[C@H]1C(=O)NCC(=O)N[C@@H](Cc1cnc[nH]1)C(=O)N[C@H](Cc1ccccc1)C(=O)N[C@@H](CCCNC(=N)N)C(=O)N[C@@H](Cc1c[nH]c2ccccc12)C(N)=O
Ratio EC50 [5]: 3

Compound: CC(=O)N[C@@H](Cc1cnc[nH]1)C(=O)N[C@H](Cc1ccc2ccccc2c1)C(=O)N[C@@H](CCCNC(=N)N)C(=O)N[C@@H](Cc1c[nH]c2ccccc12)C(=O)NCCCOCCOCCOCCCNC(=O)COCC(N)=O
Activity [1]: 40%
Activity [6]: 20%
Ratio IC50 [3]: 2

Compound: N=C(N)NCCC[C@H](NC(=O)[C@@H](Cc1ccc2ccccc2c1)NC(=O)[C@H](Cc1cnc[nH]1)NC(=O)COCC(=O)NCCCOCCOCCOCCCN)C(=O)N[C@@H](Cc1c[nH]c2ccccc12)C(N)=O
Activity [6]: 40%
Ratio IC50 [3]: 1
Ratio IC50 [4]: 1

Compound: CC(=O)N[C@@H](Cc1cnc[nH]1)C(=O)N[C@H](Cc1ccccc1)C(=O)N[C@@H](CCCNC(=N)N)C(=O)N[C@@H](Cc1c[nH]c2ccccc12)C(=O)NCCCOCCOCCOCCCNC(=O)COCC(=O)N[C@@H](Cc1cnc[nH]1)C(=O)N[C@H](Cc1ccccc1)C(=O)N[C@@H](CCCNC(=N)N)C(=O)N[C@@H](Cc1c[nH]c2ccccc12)C(N)=O
Activity (Mus musculus [10]): inactive
Activity (Mus musculus [11]): Non-toxic
Activity (Mus musculus [12]): inactive
Activity (Mus musculus [13]): Non-toxic
Activity (Mus musculus [14]): Dose-dependent effect
Activity (Mus musculus [15]): inactive
Activity (Mus musculus [16]): Active
Activity (Mus musculus [17]): Non-toxic
Activity (Mus musculus [18]): Active

Compound: CC(=O)N[C@@H](Cc1cnc[nH]1)C(=O)N[C@H](Cc1ccc2ccccc2c1)C(=O)N[C@@H](CCCNC(=N)N)C(=O)N[C@@H](Cc1c[nH]c2ccccc12)C(=O)NCCCOCCOCCOCCCNC(=O)COCC(=O)N[C@@H](Cc1cnc[nH]1)C(=O)N[C@H](Cc1ccc2ccccc2c1)C(=O)N[C@@H](CCCNC(=N)N)C(=O)N[C@@H](Cc1c[nH]c2ccccc12)C(N)=O
Ratio IC50 [19]: 2
Activity [1]: 80%
Activity [6]: 85%
Ratio IC50 [4]: 4

Compound: CC(=O)N[C@@H](Cc1cnc[nH]1)C(=O)N[C@H](Cc1ccccc1)C(=O)N[C@@H](CCCNC(=N)N)C(=O)N[C@@H](Cc1c[nH]c2ccccc12)C(N)=O
inhibition [7]: 60%
